From ChEMBL document CHEMBL1138372, “Design, synthesis, and biological evaluation of new (2E,6E)-10-(dimethylamino)-3,7-dimethyl-2,6-decadien-1-ol ethers as inhibitors of human and Trypanosoma cruzi oxidosqualene cyclase” (Bioorg Med Chem Lett, 2007)
The source made the active and inactive calls. No cut-off for these calls is given here.

Tests used:
NIH3T3 [1] = assay: Inhibition of sterol biosynthesis in Swiss Albino mouse 3T3 cells assessed as incorporation of [2-14C]acetate in lanosterol at 1 uM; assay type: functional; design: scale not given: the % may be the effect or the level left
In short: (§1)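 3T3 fibroblasts (7×10^4 cells) were grown 24 h in DMEM with 10% lipid-depleted serum, then preincubated 3 h with inhibitor. [2-14C]acetate (1 uCi/well) was added for a further 3 h. Cells were lysed in 0.1 N NaOH and saponified in methanolic KOH (1 h, 80 °C). Nonsaponifiable lipids were extracted and separated by TLC against sterol standards. Label is given as % of total radioactivity in sterols, mean ± SD of two experiments in duplicate.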

Lanosterol synthase [2] = target: T1, Lanosterol synthase (Pneumocystis carinii, UniProt Q96WJ0); assay: Inhibition of Pneumocystis carinii oxidosqualene cyclase
T1 sequence (Q96WJ0 whole entry): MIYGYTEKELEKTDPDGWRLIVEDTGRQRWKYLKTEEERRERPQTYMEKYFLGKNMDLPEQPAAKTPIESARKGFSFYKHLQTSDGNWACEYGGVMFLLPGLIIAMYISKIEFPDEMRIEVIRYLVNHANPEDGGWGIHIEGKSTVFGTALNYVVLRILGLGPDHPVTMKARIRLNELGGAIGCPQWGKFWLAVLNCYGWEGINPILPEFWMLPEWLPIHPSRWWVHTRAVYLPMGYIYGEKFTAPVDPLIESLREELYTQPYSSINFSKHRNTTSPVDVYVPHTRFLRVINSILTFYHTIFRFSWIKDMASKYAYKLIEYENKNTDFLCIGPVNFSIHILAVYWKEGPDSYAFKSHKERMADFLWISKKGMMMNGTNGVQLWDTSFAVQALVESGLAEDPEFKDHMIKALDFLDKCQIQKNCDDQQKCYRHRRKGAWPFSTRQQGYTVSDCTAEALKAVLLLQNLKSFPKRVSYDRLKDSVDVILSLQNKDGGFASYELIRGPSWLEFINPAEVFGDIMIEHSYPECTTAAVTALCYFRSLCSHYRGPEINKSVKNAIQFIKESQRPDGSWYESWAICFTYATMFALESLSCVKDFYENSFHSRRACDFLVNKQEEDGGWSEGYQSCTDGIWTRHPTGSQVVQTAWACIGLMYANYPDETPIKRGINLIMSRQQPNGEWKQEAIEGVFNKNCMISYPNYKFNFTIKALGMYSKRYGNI

NIH3T3 [3] = assay: Inhibition of sterol biosynthesis in Swiss Albino mouse 3T3 cells assessed as incorporation of [2-14C]acetate in […]-dioxidosqualene at 1 uM; assay type: functional; design: scale not given: the % may be the effect or the level left; in short: as §1
NIH3T3 [4] = assay: Inhibition of sterol biosynthesis in Swiss Albino mouse 3T3 cells assessed as incorporation of [2-14C]acetate in 2,3-oxidosqualene at 1 uM; assay type: functional; design: scale not given: the % may be the effect or the level left; in short: as §1
[5] = target: T2, Lanosterol synthase ERG7 (Saccharomyces cerevisiae S288c) (UniProt P38604); assay: Inhibition of Saccharomyces cerevisiae oxidosqualene cyclase at 10 uM
T2 sequence (whole entry): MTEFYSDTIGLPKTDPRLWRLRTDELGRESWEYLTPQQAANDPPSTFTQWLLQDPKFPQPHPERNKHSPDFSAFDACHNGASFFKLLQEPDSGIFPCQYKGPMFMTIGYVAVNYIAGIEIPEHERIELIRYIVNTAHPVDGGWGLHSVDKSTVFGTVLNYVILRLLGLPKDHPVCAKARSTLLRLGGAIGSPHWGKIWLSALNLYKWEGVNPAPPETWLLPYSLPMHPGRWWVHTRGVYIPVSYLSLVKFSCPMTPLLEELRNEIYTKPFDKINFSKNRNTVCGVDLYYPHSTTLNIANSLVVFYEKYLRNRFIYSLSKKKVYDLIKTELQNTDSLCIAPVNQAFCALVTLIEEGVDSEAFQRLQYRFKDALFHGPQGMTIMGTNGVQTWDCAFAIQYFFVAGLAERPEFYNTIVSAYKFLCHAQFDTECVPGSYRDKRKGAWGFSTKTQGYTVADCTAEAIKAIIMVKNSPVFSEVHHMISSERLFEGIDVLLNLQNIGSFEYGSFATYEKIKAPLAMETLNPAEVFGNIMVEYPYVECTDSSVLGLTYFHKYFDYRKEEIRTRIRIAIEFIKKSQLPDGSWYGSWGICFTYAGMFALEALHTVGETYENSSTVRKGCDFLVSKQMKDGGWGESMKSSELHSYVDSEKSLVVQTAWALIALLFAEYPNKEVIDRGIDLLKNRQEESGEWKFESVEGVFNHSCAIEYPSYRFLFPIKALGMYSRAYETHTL

Lanosterol synthase [6] = target: T3, Lanosterol synthase (Homo sapiens, UniProt P48449); assay: Inhibition of human oxidosqualene cyclase expressed in Pichia pastoris cells
T3 sequence (P48449 whole entry): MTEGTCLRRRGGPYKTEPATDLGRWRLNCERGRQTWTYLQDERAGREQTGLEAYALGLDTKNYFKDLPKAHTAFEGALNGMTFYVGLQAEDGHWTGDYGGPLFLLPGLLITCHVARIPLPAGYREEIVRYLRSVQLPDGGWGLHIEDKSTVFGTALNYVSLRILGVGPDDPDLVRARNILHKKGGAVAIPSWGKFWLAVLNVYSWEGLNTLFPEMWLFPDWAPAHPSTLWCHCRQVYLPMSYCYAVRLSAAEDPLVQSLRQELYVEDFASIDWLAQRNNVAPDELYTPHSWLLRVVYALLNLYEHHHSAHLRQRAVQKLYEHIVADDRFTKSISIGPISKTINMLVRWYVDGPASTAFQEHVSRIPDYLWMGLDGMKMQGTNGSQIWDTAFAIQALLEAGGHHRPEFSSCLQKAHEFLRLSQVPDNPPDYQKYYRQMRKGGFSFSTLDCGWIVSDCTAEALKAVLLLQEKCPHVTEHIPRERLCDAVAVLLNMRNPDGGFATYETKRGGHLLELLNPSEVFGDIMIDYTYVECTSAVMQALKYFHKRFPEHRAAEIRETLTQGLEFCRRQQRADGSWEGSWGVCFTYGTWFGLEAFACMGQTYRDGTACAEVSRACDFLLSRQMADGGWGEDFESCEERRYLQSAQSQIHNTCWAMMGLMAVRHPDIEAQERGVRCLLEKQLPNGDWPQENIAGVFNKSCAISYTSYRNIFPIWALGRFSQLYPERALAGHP

NIH3T3 [7] = assay: Inhibition of sterol biosynthesis in Swiss Albino mouse 3T3 cells assessed as incorporation of [2-14C]acetate in squalene at 1 uM; assay type: functional; design: scale not given: the % may be the effect or the level left; in short: as §1
[8] = Inhibition of Trypanosoma cruzi oxidosqualene cyclase
NIH3T3 [9] = assay: Inhibition of sterol biosynthesis in Swiss Albino mouse 3T3 cells assessed as incorporation of [2-14C]acetate in cholesterol at 1 uM; assay type: functional; design: scale not given: the % may be the effect or the level left; in short: as §1
Trypanosoma cruzi = assay: Inhibition of Trypanosoma cruzi oxidosqualene cyclase at 10 uM
NIH3T3 [10] = assay: Inhibition of sterol biosynthesis in Swiss Albino mouse 3T3 cells assessed as decrease in incorporation of [2-14C]acetate in cholesterol at 50 uM; assay type: functional; design: scale not given: the % may be the effect or the level left; in short: as §1
[11] = target: T4, Lanosterol synthase (Homo sapiens) (UniProt P48449); assay: Inhibition of human oxidosqualene cyclase expressed in Pichia pastoris cells at 10 uM
T4 sequence (whole entry): T3 sequence (P48449 whole entry)

Lanosterol synthase ERG7 = target: T5, Lanosterol synthase ERG7 (Saccharomyces cerevisiae S288c, UniProt P38604); assay: Inhibition of Saccharomyces cerevisiae oxidosqualene cyclase
T5 sequence (P38604 whole entry): T2 sequence (whole entry)

[12] = target: T6, Lanosterol synthase (Pneumocystis carinii) (UniProt Q96WJ0); assay: Inhibition of Pneumocystis carinii oxidosqualene cyclase at 10 uM
T6 sequence (whole entry): T1 sequence (Q96WJ0 whole entry)

SMILES	IC50 (Lanosterol synthase [2])	inhibition [5]	IC50 (Lanosterol synthase [6])	IC50 [8]	inhibition (Trypanosoma cruzi)	Activity [5]	inhibition [11]	IC50 (Lanosterol synthase ERG7)	inhibition [12]	Activity (NIH3T3 [1])	Activity (NIH3T3 [3])	Activity (NIH3T3 [4])	Activity (NIH3T3 [7])	Activity (NIH3T3 [9])	Activity (NIH3T3 [10])
C/C(=C\COCCCc1ccc(-c2ccccc2)cc1)CC/C=C(\C)CCCN(C)C	1700 nM	< 20%	4500 nM	7400 nM						6.4%	18%	17.5%	4.9%	53.2%	
C/C(=C\COCCCc1cccc2ccccc12)CC/C=C(\C)CCCN(C)C	10000 nM				< 20%	inactive	< 20%			5%	3.2%	12.5%	6.6%	72.7%	30%
C/C(=C\CO)CC/C=C(\C)CCCN(C)C					< 20%	inactive	< 20%		< 20%	2.5%	1.3%	3.9%	4.1%	88.2%	30%

Now from value to compound, other results behind:

IC50 (Lanosterol synthase [2])	inhibition [5]	IC50 (Lanosterol synthase [6])	IC50 [8]	inhibition (Trypanosoma cruzi)	Activity [5]	inhibition [11]	IC50 (Lanosterol synthase ERG7)	inhibition [12]	SMILES	Activity (NIH3T3 [1])	Activity (NIH3T3 [3])	Activity (NIH3T3 [4])	Activity (NIH3T3 [7])	Activity (NIH3T3 [9])	Activity (NIH3T3 [10])
330 nM		1100 nM	470 nM				450 nM		C/C(=C\COCCCc1ccccc1)CC/C=C(\C)CCCN(C)C	5.5%	30.4%	27.9%	5.5%	31.3%	
360 nM		850 nM	2700 nM				1780 nM		CCCCCCOC/C=C(\C)CC/C=C(\C)CCCN(C)C	7.9%	22.3%	29.6%	4.6%	35.5%	
				< 20%		< 20%		< 20%	C/C(=C\COCCCc1ccccc1)CC/C=C(\C)CCC(=O)N(C)C	3.2%	2.8%	4.6%	4.8%	84.6%	>50%
